These results are taken from ChEMBL document CHEMBL1142744 (Bioorg Med Chem Lett, 2005).

The target of test [1] is Neuronal acetylcholine receptor; alpha3/beta4 (Rattus norvegicus, UniProt P04757+P12392). Briefly: In vitro binding affinity towards rat Nicotinic acetylcholine receptor alpha3-beta4 using 0.5 nM [3H]epibatidine. It counts as protein-complex assay.
The target of test [2] is Neuronal acetylcholine receptor; alpha3/beta4 (Rattus norvegicus) (UniProt P04757+P12392). Briefly: Agonistic activity as [86Rb+] efflux from KXalpha-3-beta-4R2 cells expressing rat Nicotinic acetylcholine receptor at 100 uM. It counts as functional. An outline of the steps: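 KXα3β4R2 cells stably expressing functional rat α3β4 receptors were used. Agonism was read as stimulated 86Rb+ efflux in the presence of compound at 100 µM.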

In test [3] the target is Neuronal acetylcholine receptor; alpha3/beta2 (Rattus norvegicus, UniProt P04757+P12390). Briefly: In vitro binding affinity towards rat Nicotinic acetylcholine receptor alpha3-beta2 using 0.5 nM [3H]epibatidine. It is filed as protein-complex assay.
Neuronal acetylcholine receptor; alpha3/beta2, sequence (P04757 whole entry): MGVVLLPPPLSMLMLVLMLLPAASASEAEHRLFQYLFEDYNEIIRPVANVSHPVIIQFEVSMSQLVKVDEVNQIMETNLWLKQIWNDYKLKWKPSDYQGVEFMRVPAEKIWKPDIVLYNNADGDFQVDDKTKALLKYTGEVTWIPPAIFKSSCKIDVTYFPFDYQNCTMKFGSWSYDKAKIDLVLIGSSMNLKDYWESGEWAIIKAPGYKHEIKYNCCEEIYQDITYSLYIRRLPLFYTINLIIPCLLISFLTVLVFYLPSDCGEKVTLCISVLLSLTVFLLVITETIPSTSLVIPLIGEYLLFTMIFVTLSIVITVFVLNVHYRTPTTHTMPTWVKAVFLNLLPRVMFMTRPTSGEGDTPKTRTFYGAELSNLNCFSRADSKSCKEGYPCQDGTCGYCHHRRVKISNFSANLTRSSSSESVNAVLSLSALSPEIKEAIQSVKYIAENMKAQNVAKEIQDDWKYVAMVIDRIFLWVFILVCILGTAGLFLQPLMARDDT
Neuronal acetylcholine receptor; alpha3/beta2, sequence (P12390 whole entry): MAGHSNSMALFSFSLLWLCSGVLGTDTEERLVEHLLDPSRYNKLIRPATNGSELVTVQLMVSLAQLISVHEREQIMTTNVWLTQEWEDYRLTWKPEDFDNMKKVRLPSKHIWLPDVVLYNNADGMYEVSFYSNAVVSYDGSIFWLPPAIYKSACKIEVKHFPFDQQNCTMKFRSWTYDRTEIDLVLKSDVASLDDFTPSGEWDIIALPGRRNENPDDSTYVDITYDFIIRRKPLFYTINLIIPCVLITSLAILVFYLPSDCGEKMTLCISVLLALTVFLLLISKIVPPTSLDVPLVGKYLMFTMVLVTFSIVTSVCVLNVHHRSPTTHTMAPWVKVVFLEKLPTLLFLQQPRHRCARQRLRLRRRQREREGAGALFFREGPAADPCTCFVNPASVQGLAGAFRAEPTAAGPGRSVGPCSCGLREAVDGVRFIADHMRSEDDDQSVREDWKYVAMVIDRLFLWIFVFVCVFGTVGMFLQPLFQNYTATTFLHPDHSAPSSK
The target in test [4] is Neuronal acetylcholine receptor; alpha2/beta4 (Rattus norvegicus, UniProt P12389+P12392). Description: In vitro binding affinity towards rat Nicotinic acetylcholine receptor alpha2-beta4 using 0.5 nM [3H]epibatidine. It counts as protein-complex assay.
Neuronal acetylcholine receptor; alpha2/beta4, sequence (P12389 whole entry): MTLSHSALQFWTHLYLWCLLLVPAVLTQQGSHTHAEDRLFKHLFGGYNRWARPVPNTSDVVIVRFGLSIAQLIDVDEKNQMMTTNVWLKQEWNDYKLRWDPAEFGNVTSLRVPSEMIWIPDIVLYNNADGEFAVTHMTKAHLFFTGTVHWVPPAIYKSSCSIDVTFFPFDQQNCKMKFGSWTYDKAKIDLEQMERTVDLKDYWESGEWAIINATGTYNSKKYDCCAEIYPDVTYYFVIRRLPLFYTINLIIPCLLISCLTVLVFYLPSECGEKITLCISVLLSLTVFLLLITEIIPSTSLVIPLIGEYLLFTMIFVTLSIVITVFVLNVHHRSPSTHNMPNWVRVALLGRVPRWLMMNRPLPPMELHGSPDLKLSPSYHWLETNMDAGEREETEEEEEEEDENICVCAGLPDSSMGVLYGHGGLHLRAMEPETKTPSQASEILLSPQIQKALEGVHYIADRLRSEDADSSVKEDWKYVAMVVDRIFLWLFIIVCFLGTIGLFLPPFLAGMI
Neuronal acetylcholine receptor; alpha2/beta4, sequence (P12392 whole entry): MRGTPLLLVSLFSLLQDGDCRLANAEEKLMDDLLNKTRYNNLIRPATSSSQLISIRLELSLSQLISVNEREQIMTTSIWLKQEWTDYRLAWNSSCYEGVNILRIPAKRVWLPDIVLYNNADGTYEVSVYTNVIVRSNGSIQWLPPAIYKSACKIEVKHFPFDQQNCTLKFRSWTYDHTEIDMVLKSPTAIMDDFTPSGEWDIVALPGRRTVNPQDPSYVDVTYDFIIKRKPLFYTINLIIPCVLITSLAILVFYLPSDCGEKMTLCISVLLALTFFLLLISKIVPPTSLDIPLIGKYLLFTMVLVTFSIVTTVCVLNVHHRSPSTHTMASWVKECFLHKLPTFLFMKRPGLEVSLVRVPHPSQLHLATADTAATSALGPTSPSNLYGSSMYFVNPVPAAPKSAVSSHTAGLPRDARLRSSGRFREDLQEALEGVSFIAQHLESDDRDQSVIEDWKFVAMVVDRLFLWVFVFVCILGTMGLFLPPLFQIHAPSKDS
The target of test [5] is Neuronal acetylcholine receptor; alpha2/beta2 (Rattus norvegicus, UniProt P12389+P12390). Description: In vitro binding affinity towards rat Nicotinic acetylcholine receptor alpha2-beta2 using 0.5 nM [3H]epibatidine. It is filed as protein-complex assay.
Neuronal acetylcholine receptor; alpha2/beta2, sequence (P12389 whole entry): as the sequence (P12389 whole entry) above
Neuronal acetylcholine receptor; alpha2/beta2, sequence (P12390 whole entry): as the sequence (P12390 whole entry) above
Test [6] concerns the target Neuronal acetylcholine receptor; alpha4/beta2 (Rattus norvegicus, UniProt P09483+P12390). Description: In vitro binding affinity towards rat Nicotinic acetylcholine receptor alpha4-beta2 using 0.5 nM [3H]epibatidine. It counts as protein-complex assay. An outline of the steps: (§1)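 Stably transfected cell lines, each expressing one rat nAChR subtype (α4β2 or α4β4), were used. Ki was derived from the radioligand Kd for each subtype.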

In test [7] the target is Neuronal acetylcholine receptor; alpha4/beta4 (Rattus norvegicus, UniProt P09483+P12392). Description: In vitro binding affinity towards rat Nicotinic acetylcholine receptor alpha4-beta4 using 0.5 nM [3H]epibatidine. It is filed as protein-complex assay. An outline of the steps: as §1
Neuronal acetylcholine receptor; alpha4/beta4, sequence (P09483 whole entry): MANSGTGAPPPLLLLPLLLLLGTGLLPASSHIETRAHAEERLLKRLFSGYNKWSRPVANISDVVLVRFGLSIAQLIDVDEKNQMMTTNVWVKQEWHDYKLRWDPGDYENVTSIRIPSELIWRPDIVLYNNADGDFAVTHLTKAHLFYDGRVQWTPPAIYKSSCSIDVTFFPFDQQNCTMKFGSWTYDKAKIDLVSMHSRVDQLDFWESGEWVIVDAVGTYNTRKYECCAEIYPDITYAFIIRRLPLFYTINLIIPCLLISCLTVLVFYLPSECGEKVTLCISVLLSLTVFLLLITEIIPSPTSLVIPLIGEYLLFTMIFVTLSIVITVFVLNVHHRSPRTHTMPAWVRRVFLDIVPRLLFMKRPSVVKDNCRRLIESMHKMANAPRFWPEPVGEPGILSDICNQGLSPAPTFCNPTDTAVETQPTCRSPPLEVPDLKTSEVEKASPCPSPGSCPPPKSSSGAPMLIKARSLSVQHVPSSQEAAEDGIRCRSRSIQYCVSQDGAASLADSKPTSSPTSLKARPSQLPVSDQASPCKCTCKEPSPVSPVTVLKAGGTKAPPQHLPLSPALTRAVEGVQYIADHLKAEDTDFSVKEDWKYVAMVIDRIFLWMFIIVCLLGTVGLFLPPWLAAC
Neuronal acetylcholine receptor; alpha4/beta4, sequence (P12392 whole entry): as the sequence (P12392 whole entry) above

Neuronal acetylcholine receptor; alpha3/beta4, sequence (P04757 whole entry): as the sequence (P04757 whole entry) above
Neuronal acetylcholine receptor; alpha3/beta4, sequence (P12392 whole entry): as the sequence (P12392 whole entry) above
Neuronal acetylcholine receptor; alpha4/beta2, sequence (P09483 whole entry): as the sequence (P09483 whole entry) above
Neuronal acetylcholine receptor; alpha4/beta2, sequence (P12390 whole entry): as the sequence (P12390 whole entry) above

Turning to `CN1C2CCC1C(c1cnc(Cl)c(-c3ccccc3)c1)C2` (stereo unspecified), the Ki in test [1] was determined as 15.4 nM; in test [3], 0.158 nM; in test [4], 0.24 nM; in test [5], 0.053 nM; in test [6] it was 0.032 nM; in test [7] it was 1.57 nM. Moreover, the Stimulation in test [2] is 3.9%.
As for `COc1ccc(-c2cc(C3CC4CCC3N4)cnc2Cl)cc1` (stereo unspecified), the Ki is 54.5 nM in test [1]; 0.1 nM in test [3]; 0.862 nM in test [4]; 0.04 nM in test [5]; 0.034 nM in test [6]; 1.57 nM in test [7]. In addition, the Stimulation in test [2] was 3.1%.
As to `Fc1ncc(C2CC3CCC2N3)cc1-c1ccc(Cl)cc1` (stereo unspecified), the Ki in test [1] is 256 nM; in test [3], 0.339 nM; in test [4], 4.12 nM; in test [5], 0.064 nM; in test [6] it was 0.062 nM; in test [7] it was 3.99 nM. Besides, the Stimulation in test [2] was 3.2%.
Take `Clc1ncc(C2CC3CCC2N3)cc1-c1ccccc1` (stereo unspecified): the Ki came to 24 nM in test [1]; 0.122 nM in test [3]; 0.47 nM in test [4]; 0.037 nM in test [5]; 0.039 nM in test [6]; 1.15 nM in test [7]. The Stimulation in test [2] is 6.1%.
`Fc1ccc(-c2cc(C3CC4CCC3N4)cnc2F)cc1` (stereo unspecified): the Ki in test [1] came to 405 nM; in test [3] it was 0.504 nM; in test [4], 6.12 nM; in test [5] it was 0.079 nM; in test [6] it was 0.078 nM; in test [7], 6.42 nM. The Stimulation in test [2] was 3.6%.
The compound `Clc1ccc(C2CC3CCC2N3)cn1` (racemic) registered a Stimulation in test [2] of 112%.
In the case of `N#Cc1ccc(-c2cc(C3CC4CCC3N4)cnc2F)cc1` (stereo unspecified), the Ki in test [1] was determined as 289 nM; in test [3] it was 0.351 nM; in test [4], 3.67 nM; in test [5], 0.066 nM; in test [6] it was 0.039 nM; in test [7], 3.6 nM. For the same compound, the Stimulation in test [2] is 36.8%.
For `Cc1ccc(-c2cc(C3CC4CCC3N4)cnc2F)cc1` (stereo unspecified), the Ki in test [1] came to 29 nM; in test [3], 0.078 nM; in test [4], 0.541 nM; in test [5], 0.035 nM; in test [6] it was 0.028 nM; in test [7], 1.22 nM. The Stimulation in test [2] was 1%.
As to `Cc1cc(-c2cc(C3CC4CCC3N4)cnc2F)ccc1F` (stereo unspecified), the Ki turned out to be 2940 nM in test [1]; 8.84 nM in test [3]; 60.1 nM in test [4]; 1.54 nM in test [5]; 1.26 nM in test [6]; 67.6 nM in test [7]. The Stimulation in test [2] is 0.7%.
Turning to `Cc1cccc(-c2cc(C3CC4CCC3N4)cnc2F)c1` (stereo unspecified), the Ki in test [1] amounted to 2400 nM; in test [3], 9.27 nM; in test [4], 31.3 nM; in test [5], 1.11 nM; in test [6], 0.898 nM; in test [7], 36.7 nM. For the same compound, the Stimulation in test [2] is 0.1%.
Take `CN1CCC[C@H]1c1cccnc1`: in test [2], the Stimulation was determined as 100%.
With `Fc1ncc(C2CC3CCC2N3)cc1-c1ccc(Cl)c(Cl)c1` (stereo unspecified), the Ki is 334 nM in test [1]; 2.31 nM in test [3]; 6.99 nM in test [4]; 0.245 nM in test [5]; 0.28 nM in test [6]; 7.36 nM in test [7]. Moreover, in test [2], the Stimulation is 2.7%.
Turning to `Fc1ncc(C2CC3CCC2N3)cc1-c1ccccc1` (stereo unspecified), the Ki amounted to 947 nM in test [1]; 3.54 nM in test [3]; 16.6 nM in test [4]; 0.643 nM in test [5]; 0.733 nM in test [6]; 26 nM in test [7]. Also, in test [2], the Stimulation is 0.4%.
In the case of `Cc1ccc(-c2cc(C3CC4CCC3N4)cnc2Cl)cc1` (stereo unspecified), the Ki is 429 nM in test [1]; 0.171 nM in test [3]; 5.26 nM in test [4]; 0.044 nM in test [5]; 0.058 nM in test [6]; 4.75 nM in test [7]. Moreover, the Stimulation in test [2] is 3.8%.
